From ChEMBL document CHEMBL4513216, “Probing the Open Global Health Chemical Diversity Library for Multistage-Active Starting Points for Next-Generation Antimalarials” (ACS Infect Dis, 2020)

Test: Toxicity liver stage against HepG2, at 10uM
Format: cell-based
Set-up: test concentration 10 uM, cell line HepG2-A16-CD81EGFP
Details: human, HepG2-A16-CD81EGFP cells; read-out: INHIBITION
In short: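 Uninfected HepG2-A16-CD81EGFP cells, 3 × 10^3 per well, 1536-well, plated on prespotted compound at 10 μM final, parasite-free screening media added to match infected plates; puromycin 10 μM positive, DMSO 0.5% negative; run in parallel with 48 h PbLuc assay at 37 °C, 5% CO2; viability by CellTiter-Glo luminescence, normalized to controls.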

SMILES	cytotoxicity at 10 µM
Cc1cc(C)n(CC2CN(Cc3nc(C)c(C)o3)CCO2)n1 (stereo unspecified)	4.17%
Cc1ccccc1C(C#N)NC(=O)c1cccc2c1OCCO2 (stereo unspecified)	-3.38%
CNc1cc(N2CCCC2CNCc2csc(C(C)C)n2)ncn1 (stereo unspecified)	-14.9%
Cc1ccc(-c2ccccc2CC2CNCCNC2=O)c(C)c1 (stereo unspecified)	-1.18%
Cc1n[nH]c(C)c1Sc1ccccc1NC(=O)N1CCN(C)CC1	-12.9%
CCN1CC(=O)NCC12CCN(C(=O)c1ccno1)C2 (stereo unspecified)	-2.75%
CCc1noc(C(C)N2CCN(c3ccc(C#N)cc3F)CC2)n1 (stereo unspecified)	-9.7%
CNc1nc(C)c(C(=O)NCC(C)(C)N2CCCCC2)s1	2.79%
Cc1ccc(N2CCN(C(=O)C3CN(C)C(=O)N3)CC2=O)cc1 (stereo unspecified)	-2.61%
CO[C@@H]1CC[C@@H](N(C)C(=O)c2cn3cc(C)ccc3n2)[C@H]1O	0.91%
CC(C)C(=O)N1CCN(CC(O)c2cc(Cl)ccc2Cl)CC1 (stereo unspecified)	3.41%
COc1ccc(C(=O)N2CC[C@@]3(O)CCCC[C@H]3C2)cc1OC	-43.4%
CC(C)C(=O)N1CCN(CCOc2cccc(C#N)c2)CC1	10.8%
Fc1cccc(-c2nc(CN3CCn4c(nnc4C4CC4)C3)co2)c1	4.4%
CCC(C)N(C)CCNC(=O)NCc1cccc(-n2cncn2)c1 (stereo unspecified)	-8.1%
COC(=O)c1ccc(Cl)c(CN(C)Cc2ncnn2C)c1	-7.81%
Cc1ccnc(C2CN(c3ncccn3)C2)n1	2.55%
CC(=O)NCCNC(=O)c1cnc(C(C)(C)C)s1	-2.17%
Cc1cccc(CN2C[C@@H]3OCCN(c4ccnc(N(C)C)n4)[C@@H]3C2)c1	-94.9%
c1nc2c(c(NC3CCc4ncnn4C3)n1)CCC2 (stereo unspecified)	-40.7%
COc1ccccc1C1CNC(=O)c2nc(-c3ncc[nH]3)[nH]c2C1 (stereo unspecified)	-8.6%
CCOCCNC(=O)c1ccc(OC)cc1I	6.53%
Cc1occc(=O)c1OCc1noc(C(=O)NCC2CC2)n1	-2.51%

SMILES	cytotoxicity at 10 µM
CC1c2ncc(COc3cccnc3)n2CCN1C(=O)C1=CCCC1 (stereo unspecified)	-2.59%
Cn1ccc2ccc(C(=O)N3CCN(C(=O)N4CCOCC4)CC3)cc21	-21.1%
CN1CCN(C)C(CNc2c(C#N)cnc3ccc(Cl)cc23)C1 (stereo unspecified)	-4.58%
CCO[C@H]1CN(CC2CCOCC2)[C@@H]2CCCO[C@H]12	-109%
COc1cccc(C(=O)N2CCOC3(CCCN(C(C)=O)C3)C2)c1 (stereo unspecified)	-68.6%
CN(CCCC#N)C1CCCN(Cc2noc(C3CC3)n2)C1 (stereo unspecified)	-14.5%
NC(=O)c1cc2c(nc1CC1CCCCO1)CCC2 (stereo unspecified)	-5.4%
Cc1cc(C)n(C2CCCN(C(=O)Cc3cccs3)C2)n1 (stereo unspecified)	-20.8%
Cc1nn(C)cc1C1CC(=O)Nc2c1cnn2C(C)(C)C (stereo unspecified)	-5.45%
CCc1cnc(N2CCN(Cc3ccncc3)CC2)s1	40.8%
COc1cccc(CN(C)S(=O)(=O)N2CCOCC2)c1	-8.62%
COc1ccc(C(=O)N2CC[C@@H](N3CCC(O)CC3)[C@H](O)C2)cc1C	-8.1%
CN(C)CCN1CCCC12CCN(C(=O)c1ccco1)CC2	1.49%
CCn1cc(CN2CCCn3nc(CNS(C)(=O)=O)cc3C2)c(C)n1	4.06%
CC(C(=O)O)N1CC2(CCC1=O)CCN(CCSc1ccccc1)CC2 (stereo unspecified)	2.57%
CC(=O)N1CCC(c2nnc3ccc(C(=O)NCCN(C)C)cn23)C1 (stereo unspecified)	-104%
COC(=O)CNC(=O)c1sc(-c2ccc(Cl)s2)nc1C	-5.63%
Cn1ncc2c(NCCn3cccc3)nc(C3CCCC3)nc21	3.07%
Cc1ccc(CN2CCc3nnc(CN4CCCC4=O)n3CC2)s1	1.02%
CCC(CO)N(Cc1ccccn1)C(=O)c1ncccc1C (stereo unspecified)	3.42%
Cn1nc2c(cc1=O)CN(c1ncnc3ccsc13)CC2	9.3%
Cc1cnc2n(c1=O)C(CC(=O)NCc1ccccc1Cl)CS2 (stereo unspecified)	-7.86%
CC(C)N1CCC(NCc2cccnc2N(C)C)CC1	21%

SMILES	cytotoxicity at 10 µM
Cc1ccc(S(=O)(=O)NC(=O)c2c(C)noc2C(C)C)cc1C	-9.11%
CN(C)C(=O)CN1CCCN(CC2CCOc3ccccc3C2)CC1 (stereo unspecified)	-3.42%
CC(=O)CSc1sc2c(O)cc(=O)[nH]c2c1C(N)=O	-3.48%
Cc1csc(S(=O)(=O)N2CCN(C)C3(CCC(=O)N(C)CC3)C2)c1 (stereo unspecified)	1.67%
C[C@H]1CN(C(=O)c2cccc(F)c2Cl)CCN1S(C)(=O)=O	-13.5%
COCCN1CCC2(CC1)CN(C(=O)N(C)C)c1ccc(C)cc12	7.74%
NC(=O)CCNC(=O)Cc1cccc(I)c1	-1.08%
NC(=O)NC1(C(=O)N2CCc3c(Cl)cccc3C2)CCCCC1	-3.45%
CN(C)CCn1cc(NC(=O)NC(C)(C)c2nccs2)cn1	-2.85%
CN(C)C(=O)C1CCN(Cc2csc(C(C)(C)C)n2)CC1	-23%
CCc1nc(CC)n(CC(=O)N(C)CC(F)(F)F)n1	2.19%
CCCC(=O)N1CCC(N2CC[C@@](O)(CCOC)[C@H](C)C2)CC1	-3.58%
CCOCC(=O)N1C[C@@H](O)[C@H](N2CCN(c3ccccc3)CC2)C1	7.43%
COCCOc1ccccc1C(=O)NCCN(C)C(C)C	0.449%
NC(=O)c1c(-c2ccc(Cl)cc2Cl)csc1NC(=O)CCCC(=O)O	5.97%
CN(C)c1ccc(C(=O)N2CCCCC2CC(N)=O)c(F)c1 (stereo unspecified)	7.12%
CC(=O)N(C)c1nc(Cn2nnnc2C2CCCC2)cs1	2.11%
CC(NC(=O)NCc1cccc(F)c1)(C(=O)O)c1ccco1 (stereo unspecified)	-3.33%
CC(Cc1ccccc1F)NC(=O)CCC1=NC(=C2N=CN=N2)NO1 (stereo unspecified)	7.69%
Cc1cc2nc(CO[C@H]3CN(C(=O)C4CC4)C[C@H]3F)[nH]c2cc1C	-43.4%
CC1(C)[C@@H]2CC=C(CN3CCCn4nc(C(=O)O)cc4C3)[C@H]1C2	-40.8%
CO[C@@H]1CCN(c2ncccn2)[C@H]1Cc1ccccc1	-0.651%
NC(=O)c1ccc(C(=O)N2CCCCC2Cn2cccn2)s1 (stereo unspecified)	0.977%

SMILES	cytotoxicity at 10 µM
O=C([C@H]1CN(Cc2ccncc2)C[C@H]2OCC[C@@H]12)N1CCCCO1	9.01%
CN(C)C(=O)CO[C@H]1CO[C@@]2(CCN(Cc3ccoc3)C2)C1	-111%
Cc1ccc(C(=O)Oc2cc(=O)n3cccc(C)c3n2)cc1	5.62%
CNc1cc(C(=O)N2CCCCC2CCn2ccnc2C)ccn1 (stereo unspecified)	1.85%
COc1cc2nc3n(c(=O)c2cc1OC)CCN(C(=O)C(C)(C)C)CC3	-13.5%
CCc1n[nH]c(C2CN(C(=O)c3cnn(CC)c3)CCO2)n1 (stereo unspecified)	-2.87%
COc1c[nH]c(C(=O)N2CCN(c3ccc(Cl)cc3)CC2)cc1=O	4.42%
O=C(CCc1ccc(Cl)s1)N1CCCC(n2cncn2)C1 (stereo unspecified)	-7.7%
Cc1ccsc1-c1nccn1C1CC(=O)N(C(C)C)C1 (stereo unspecified)	-9.73%
Cc1cccc(CNC2CC(=O)N(Cc3cccc(F)c3)C2)c1 (stereo unspecified)	1.22%
COC[C@@H]1CCC[C@@]12CN(C(=O)C1CCOCC1)CCO2	-111%
Cc1cn2c(n1)CCC(NC(=O)c1[nH]ncc1Br)C2 (stereo unspecified)	-6.49%
Cc1nocc1C(=O)N1CCc2c(CN(C)C)nn(C)c2C1	-0.567%
Cc1nccn1C1CCCN(C(=O)c2ccc(N3CCCC3)nn2)C1 (stereo unspecified)	-11.2%
CC(C)NC(=O)C[C@@H]1CCNC[C@@H]1Cc1cc(-c2ccccc2)on1	-0.626%
CNC(=O)c1cn[nH]c1C1CCN(Cc2sccc2C)C1 (stereo unspecified)	-21.2%
CC(=O)c1ccc(S(=O)(=O)Nc2cnn(C3CCOCC3)c2)cc1	-2.25%
CC(O)CN1CCC(CN(C)C(=O)NC2CC2)CC1 (stereo unspecified)	5.55%
COCC1CN(C(=O)c2cccn2C)Cc2nccn2C1 (stereo unspecified)	6.92%
CCOCc1ccc(NCc2cnc(N3CCN(C)CC3)nc2)cc1	12.1%
O=C(NC1CCCC1)N1C[C@H]2CN(c3ccncc3)C[C@@]2(C(=O)O)C1	11.3%
Cc1ccc2nc(-c3cnc(N)nc3)c(C)c(C(=O)N(C)C)c2c1	-13.8%
CN(C)C1CN(C(=O)Nc2cccc(OC(F)F)c2)C1	-0.317%

SMILES	cytotoxicity at 10 µM
CCN(CC)[C@H]1C[C@@H](Cc2cc(CO)on2)C1(C)C	9.12%
Cc1noc([C@@H]2CCCN2C(=O)C2CCN(C(=O)C3CCC3)CC2)n1	-14.4%
CC(=O)N1CC2(CCN(c3nccc4ccccc34)CC2)CC1C(=O)O (stereo unspecified)	4.65%
CNS(=O)(=O)CC(=O)NCc1cc2c(s1)CCCCC2	2.42%
O=C(c1cscn1)N1CCC2(CCN(Cc3cccs3)CC2)C1	3.91%
CC(CNC(=O)N(C)Cc1ccco1)N1CCc2sccc2C1 (stereo unspecified)	-13.7%
CNCc1cc(F)ccc1Oc1ccc(F)cc1F	-11%
O=S(=O)(CCO)CCc1ccccc1Cl	7.21%
COc1cc2c(cc1OC)C(=O)C(Sc1nnnn1C)C2 (stereo unspecified)	-13.7%
c1cc(CN(CCCn2ccnc2)Cc2ccoc2)ccn1	-11.1%
CCc1cnc(CN(C)C2CCN(CCS(C)(=O)=O)C2)o1 (stereo unspecified)	-3.94%
Cc1nn(C)c(N(C)C)c1CNCCS(C)(=O)=O	-17.4%
CC(=O)c1ccc(N2CCN(C(=O)c3cc(C(C)C)nn3C)CC2)cc1	11%
CCC(=O)N1CCCCC1c1nc(O)c2c(n1)CN(C(=O)C1CC1)CC2 (stereo unspecified)	1.23%
CCOc1cccc(CSC(C)c2nc(C)no2)n1 (stereo unspecified)	-22.6%
NC(=O)c1cccc(C(=O)N2CCCC(n3ccnc3)C2)c1 (stereo unspecified)	-14%
Cc1ccnc(OC[C@@]23CCO[C@@H]2CCN(C2CCC2)C3)n1	8.01%
Cc1[nH]c(=O)[nH]c(=O)c1CN1CCCC(CCc2c(F)cccc2F)C1 (stereo unspecified)	-7.32%
O=C(NCc1cccs1)[C@H]1CC[C@@H]2[C@@H](CCN2C2CCC2)O1	-6.34%
